Experimental data taken from PMC9072748 (RSC Advances, 2019).
Where two headings read alike, the source gives them in different places.

Assays:
[1] = system: CT-DNA; assay: Fluorescence EtBr exchange titration on CT-DNA; assay type: binding; conditions: for Stern–Volmer quenching constant K sv × 10^−3: Tris–HCl buffer pH 7.2, head: Ksv × 10^−3; for bimolecular quenching rate constant k q × 10^−13: τ0 = 23 ns, head: kq × 10^−13
In short: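 CT-DNA (10 μM) premixed with EtBr (10 μM) in 5.0 mM Tris–HCl/50 mM NaCl, pH 7.2, then held 4 h at 4 °C. Titrated with incremental aliquots of 5.0 mM test-compound stock in 50% DMSO. Excitation 500 nm; emission decrease recorded over 520–700 nm. Filter-effect corrections applied. DNA concentration set from A260 (ε ≈ 6600 M−1 cm−1).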

[2] = biological target: BSA (Bos taurus, UniProt P02769); assay: BSA tryptophan fluorescence quenching titration; assay type: binding, Bovine; conditions: for number of binding sites, n / binding constant K F × 10^−5: Scatchard equation; for binding constant K F × 10^−5: head: KF × 10^−5; for Stern–Volmer quenching constant K sv × 10^−5: Tris–HCl/50 mM NaCl pH 7.2, head: Ksv × 10^−5; for bimolecular quenching rate constant k q × 10^−10: head: kq × 10^−10
Sequence of BSA (P02769 25-607): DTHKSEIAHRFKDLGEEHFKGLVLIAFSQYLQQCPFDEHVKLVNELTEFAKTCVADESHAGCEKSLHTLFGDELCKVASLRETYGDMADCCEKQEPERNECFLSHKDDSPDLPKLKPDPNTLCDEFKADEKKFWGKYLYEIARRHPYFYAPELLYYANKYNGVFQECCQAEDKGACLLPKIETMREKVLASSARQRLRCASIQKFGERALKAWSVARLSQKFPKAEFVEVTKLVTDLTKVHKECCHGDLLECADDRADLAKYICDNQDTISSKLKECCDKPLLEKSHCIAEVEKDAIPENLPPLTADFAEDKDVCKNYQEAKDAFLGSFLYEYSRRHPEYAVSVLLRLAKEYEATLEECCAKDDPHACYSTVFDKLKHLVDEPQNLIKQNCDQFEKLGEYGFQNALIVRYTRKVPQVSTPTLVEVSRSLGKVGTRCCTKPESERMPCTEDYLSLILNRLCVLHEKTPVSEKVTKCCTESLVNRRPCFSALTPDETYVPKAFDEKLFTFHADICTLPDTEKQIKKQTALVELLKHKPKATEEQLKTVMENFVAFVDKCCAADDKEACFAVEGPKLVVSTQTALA
In short: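 BSA stock (10.4 μM) made in 5.0 mM Tris–HCl/50 mM NaCl, pH 7.2, with concentration set from A278 (ε 4.4 × 10^4 M−1 cm−1). Equilibrated buffered BSA with test compound at 0–130 μM at room temperature. Excitation 278 nm; tryptophan emission read over 250–450 nm. Ksv taken from the slope of Io/I versus [Q].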

[3] = system: HepG2 cells; assay: MTT cytotoxicity assay on HepG2 cells; assay type: cell-based, human; conditions: 24 h incubation
In short: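 HepG2 grown in DMEM with 10% FBS and penicillin/streptomycin (100 μg mL−1 each) at 37 °C, 5% CO2. Seeded at 1 × 10^4 cells/mL, 24 h, then exposed to test compound at 10–50 μM (10 μM steps) for 24 h. MTT (5 mg mL−1 in PBS) added for 2–4 h; formazan dissolved in DMSO; read at 560 nm against 1% DMSO control. IC50 from nonlinear regression of % viability versus concentration.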

[4] = system: HepG2 cells; conditions: cited from earlier work
[5] = system: CT-DNA; assay: Viscosity measurements of CT-DNA; conditions: 5.0 mM Tris–HCl buffer, pH 7.2; 1.0–6.0 mM
In short: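 Sonicated CT-DNA held at constant concentration (5.0 mM) with added test compound, EtBr as reference. After 15 min equilibration, flow time measured in triplicate with a stopwatch. η = (t − t0)/t0, with t0 the flow time of buffer alone. Results plotted as (η/η0)^1/3 versus binding ratio.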

Row | Compound | Stern–Volmer quenching constant K sv × 10^−3 [1] [M^−1] | bimolecular quenching rate constant k q × 10^−13 [1] [M^−1 s^−1] | number of binding sites, n [2] | binding constant K F × 10^−5 [2] [M^−1] | Stern–Volmer quenching constant K sv × 10^−5 [2] [M^−1] | bimolecular quenching rate constant k q × 10^−10 [2] [M^−1 s^−1] | IC50 [3] [µM] | IC50 [4] [µM] | relative viscosity of CT-DNA solutions with increasing concentration [5]
1 | [Cl][Pt][Cl].c1ccc(-c2nc3ccccc3nc2-c2ccccn2)nc1 [bpqPtCl2] | 2.43 ± 0.02 | 1.06 ± 0.10 | 0.98 ± 0.03 | 1.93 ± 0.02 | 2.47 ± 0.03 | 4.97 ± 0.2 | 15.7 ± 1.6 | – | –
2 | N.N.[Cl][Pt][Cl] [cisplatin] | – | – | – | – | – | – | – | 17.9 ± 2.1 | –
3 | [Cl][Pt][Cl].c1ccc(-c2nc3cc4ccccc4cc3nc2-c2ccccn2)nc1 [bbqPtCl2] | 5.49 ± 0.07 | 2.52 ± 0.22 | 1.01 ± 0.05 | 5.34 ± 0.10 | 4.78 ± 0.19 | 9.61 ± 0.5 | 17.4 ± 2 | – | –
4 | CC[n+]1c(-c2ccccc2)c2cc(N)ccc2c2ccc(N)cc21.[Br-] [EtBr, 3,8-diamino-5-ethyl-6-phenylphenanthridinium bromide] | – | – | – | – | – | – | – | – | increased dramatically
5 | Cc1cc2nc(-c3ccccn3)c(-c3ccccn3)nc2cc1C.[Cl][Pt][Cl] [dmbpqPtCl2] | 3.26 ± 0.05 | 1.47 ± 0.16 | 0.98 ± 0.03 | 2.97 ± 0.07 | 3.47 ± 0.11 | 6.98 ± 0.3 | 14.9 ± 1.4 | – | –
